Source: ChEMBL document CHEMBL4842314, “Synthesis and SAR evaluation of coumarin derivatives as potent cannabinoid receptor agonists” (Eur J Med Chem, 2021)

Tests used:
Cannabinoid receptor 1 [1] = biological target: T1, Cannabinoid receptor 1 (Homo sapiens, UniProt P21554); experiment: Displacement of [3H]-CP55940 from human recombinant CB1 receptor expressed in CHO-K1 cell membrane measured after 3 hrs by scintillation spectrometry; format: cell membranes
Cannabinoid receptor 2 [2] = biological target: T2, Cannabinoid receptor 2 (Homo sapiens, UniProt P34972); experiment: Displacement of [3H]-CP55940 from human recombinant CB2 receptor expressed in CHO-K1 cell membrane at 1 uM measured after 3 hrs by scintillation spectrometry; format: cell membranes
T2 sequence (P34972 whole entry): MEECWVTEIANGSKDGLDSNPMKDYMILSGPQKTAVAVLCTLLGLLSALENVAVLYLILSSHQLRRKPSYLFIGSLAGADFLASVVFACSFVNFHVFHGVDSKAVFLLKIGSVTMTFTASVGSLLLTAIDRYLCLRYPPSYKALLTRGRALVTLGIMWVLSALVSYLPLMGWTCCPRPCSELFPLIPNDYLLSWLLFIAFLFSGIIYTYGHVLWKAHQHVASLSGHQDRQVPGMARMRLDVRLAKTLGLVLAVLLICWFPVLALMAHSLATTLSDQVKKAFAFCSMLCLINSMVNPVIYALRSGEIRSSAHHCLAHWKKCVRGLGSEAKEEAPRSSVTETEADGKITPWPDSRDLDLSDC

Cannabinoid receptor 2 [3] = biological target: T2, Cannabinoid receptor 2; experiment: Displacement of [3H]-CP55940 from human recombinant CB2 receptor expressed in CHO-K1 cell membrane measured after 3 hrs by scintillation spectrometry; format: cell membranes
Cannabinoid receptor 1 [4] = biological target: T1, Cannabinoid receptor 1; experiment: Displacement of [3H]-CP55940 from human recombinant CB1 receptor expressed in CHO-K1 cell membrane at 1 uM measured after 3 hrs by scintillation spectrometry; format: cell membranes
Cannabinoid receptor 1 [5] = biological target: T1, Cannabinoid receptor 1; experiment: Agonist activity at human recombinant CB1 receptor expressed in CHO-K1 cell membrane assessed as increase in GTPgammaS binding at 1 uM pretreated for 30 mins followed by [35S]GTPgammaS addition for 90 mins by [35S]GTP-gammaS binding assay relative to CP55940; format: functional, cell membranes; conditions: time 120.0 min
How it was run: (§1)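 Membranes (5 μg) from PathHunter CHOK1 cells stably expressing hCB1 or hCB2 pre-incubated 30 min at room temperature with test ligand at 1 μM final, 1 μM GDP and 5 μg saponin in Tris-HCl pH 7.4, MgCl2, NaCl, EDTA, BSA, DTT. [35S]GTPγS (0.3 nM final) was then added for 90 min at 25 °C. Filtration on GF/B. Emax given relative to CP55,940 (100%), two experiments in duplicate.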

Cannabinoid receptor 2 [6] = biological target: T2, Cannabinoid receptor 2; experiment: Agonist activity at human recombinant CB2 receptor expressed in CHO-K1 cell membrane assessed as increase in GTPgammaS binding at 1 uM pretreated for 30 mins followed by [35S]GTPgammaS addition for 90 mins by [35S]GTP-gammaS binding assay relative to CP55940; format: functional, cell membranes; conditions: filed as agonist, time 120.0 min; how it was run: as §1
Cannabinoid receptor 2 [7] = biological target: T2, Cannabinoid receptor 2; experiment: Agonist activity at human recombinant CB2 receptor expressed in CHO-K1 cell membrane assessed as increase in GTPgammaS binding pretreated for 30 mins followed by [35S]GTPgammaS addition for 90 mins by [35S]GTP-gammaS binding assay; format: functional, cell membranes
How it was run: (§2)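 Concentration-response [35S]GTPγS binding on 5 μg hCB1 or hCB2 CHOK1 membranes. Ligand, 1 μM GDP and saponin pre-incubated 30 min at room temperature, then 0.3 nM [35S]GTPγS added for 90 min at 25 °C. Filtration read-out. Three experiments in duplicate.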

Cannabinoid receptor 1 [8] = biological target: T1, Cannabinoid receptor 1; experiment: Agonist activity at human recombinant CB1 receptor expressed in CHO-K1 cell membrane assessed as increase in GTPgammaS binding pretreated for 30 mins followed by [35S]GTPgammaS addition for 90 mins by [35S]GTP-gammaS binding assay; format: functional, cell membranes; how it was run: as §2

T1 sequence (P21554 whole entry): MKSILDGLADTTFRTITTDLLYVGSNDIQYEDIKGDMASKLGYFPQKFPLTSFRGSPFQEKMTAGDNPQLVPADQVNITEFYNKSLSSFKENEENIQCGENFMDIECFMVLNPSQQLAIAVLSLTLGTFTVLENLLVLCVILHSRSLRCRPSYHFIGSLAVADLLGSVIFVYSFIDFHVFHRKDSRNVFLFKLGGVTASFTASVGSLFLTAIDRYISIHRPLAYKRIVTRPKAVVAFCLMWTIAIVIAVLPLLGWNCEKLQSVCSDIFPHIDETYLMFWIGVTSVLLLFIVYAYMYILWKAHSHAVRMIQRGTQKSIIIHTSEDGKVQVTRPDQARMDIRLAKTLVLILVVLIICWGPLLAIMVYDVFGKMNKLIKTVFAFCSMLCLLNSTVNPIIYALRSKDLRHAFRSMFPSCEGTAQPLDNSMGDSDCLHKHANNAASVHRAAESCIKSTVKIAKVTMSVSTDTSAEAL

Structure (SMILES) | Ki (Cannabinoid receptor 1 [1]; read-out: pKi (converted)) | inhibition (Cannabinoid receptor 2 [2]) | Ki (Cannabinoid receptor 2 [3]; read-out: pKi (converted)) | inhibition (Cannabinoid receptor 1 [4]) | inhibition (Cannabinoid receptor 2 [2]; filed as agonist) | Ki (Cannabinoid receptor 2 [3]; read-out: Ki) | inhibition (Cannabinoid receptor 1 [4]; filed as agonist) | further results
CCCCC1(c2cc(OC)c3cc(Cc4cccnc4)c(=O)oc3c2)CCCCC1 | > 1 µM | 11% | > 1 µM | 6% | – | – | – | –
CCCCCc1cc(OC)c2cc(Cc3cccnc3)c(=O)oc2c1 | – | – | – | – | > 50% | 0.0565 µM | > 50% | Ki (Cannabinoid receptor 1 [1]; read-out: Ki): 0.171 µM; Emax (Cannabinoid receptor 1 [5]; filed as agonist): 40%; Emax (Cannabinoid receptor 2 [6]): 40%
CCCCC(C)(C)c1cc(OC)c2cc(Cc3ccccc3OC)c(=O)oc2c1 | – | – | – | – | > 50% | 0.231 µM | > 50% | Ki (Cannabinoid receptor 1 [1]; read-out: Ki): 0.196 µM
CCCCC1(c2cc(OC)c3cc(CC)c(=O)oc3c2)CCCC1 | > 1 µM | 0% | > 1 µM | 33% | – | – | – | –
CCCCC1(c2cc(OC)c3cc(CCC)c(=O)oc3c2)CCCCC1 | > 1 µM | -4% | > 1 µM | 18% | – | – | – | –
CCCCc1cc2c(O)cc(C3(CCCC)CCCC3)cc2oc1=O | 1 µM | – | – | – | > 50% | 0.0137 µM | 50% | EC50 (Cannabinoid receptor 2 [7]): 0.018 µM; Emax (Cannabinoid receptor 2 [6]): 85%
CCCCC1(c2cc(O)c3cc(-c4ccccc4)c(=O)oc3c2)CCCC1 | > 1 µM | – | > 1 µM | – | – | – | – | –
CCCCC1(c2cc(O)c3cc(C)c(=O)oc3c2)CCCCC1 | > 1 µM | – | – | 19% | > 50% | 0.106 µM | – | Emax (Cannabinoid receptor 2 [6]): 66%
CCCCC1(c2cc(OC)c3cc(Cc4ccncc4)c(=O)oc3c2)CCCC1 | > 1 µM | 9% | > 1 µM | 28% | – | – | – | –
CCCCC1(c2cc(OC)c3cc(Cc4cccnc4)c(=O)oc3c2)CCCC1 | > 1 µM | – | > 1 µM | 29% | 40% | – | – | –
CCCCC1(c2cc(O)c3cc(Cc4ccccn4)c(=O)oc3c2)CCCCC1 | > 1 µM | – | – | -7% | > 50% | 0.0719 µM | – | EC50 (Cannabinoid receptor 2 [7]): 0.042 µM; Emax (Cannabinoid receptor 2 [6]): 68%
CCCCCc1cc(O)c2cc(Cc3ccccn3)c(=O)oc2c1 | > 1 µM | – | > 1 µM | – | – | – | – | –
CCCCCCC(C)(C)c1cc(OC)c2cc(Cc3ccccc3)c(=O)oc2c1 | – | – | – | – | > 50% | – | > 50% | –
CCCCC1(c2cc(OC)c3cc(CC)c(=O)oc3c2)CCCCC1 | > 1 µM | -1% | > 1 µM | 6% | – | – | – | –
CCCCCCC(C)(C)c1cc(O)c2cc(Cc3ccccc3O)c(=O)oc2c1 | – | – | – | – | > 50% | – | > 50% | –
CCCCC1(c2cc(OC)c3cc(-c4ccccc4)c(=O)oc3c2)CCCC1 | > 1 µM | -8% | > 1 µM | 34% | – | – | – | –
CCCCC1(c2cc(O)c3cc(CCC)c(=O)oc3c2)CCCC1 | > 1 µM | – | – | – | > 50% | 0.0186 µM | 47% | Emax (Cannabinoid receptor 2 [6]): 91%
CCCCC1(c2cc(OC)c3cc(C)c(=O)oc3c2)CCCCC1 | > 1 µM | – | > 1 µM | 9% | – | – | – | –
CCCCC1(c2cc(OC)c3cc(CCC)c(=O)oc3c2)CCCC1 | > 1 µM | 38% | > 1 µM | 32% | – | – | – | –
CCCCC(C)(C)c1cc(O)c2cc(Cc3ccccc3C)c(=O)oc2c1 | > 1 µM | – | > 1 µM | 30% | 41% | – | – | –
CCCCC1(c2cc(O)c3cc(Cc4ccccn4)c(=O)oc3c2)CCCC1 | > 1 µM | – | > 1 µM | 34% | 44% | – | – | –
CCCCC1(c2cc(O)c3cc(CCC)c(=O)oc3c2)CCCCC1 | – | – | – | – | > 50% | 0.0065 µM | > 50% | Ki (Cannabinoid receptor 1 [1]; read-out: Ki): 0.159 µM; Emax (Cannabinoid receptor 1 [5]): 23%; EC50 (Cannabinoid receptor 2 [7]): 0.00451 µM; Emax (Cannabinoid receptor 2 [6]): 62%; EC50 (Cannabinoid receptor 1 [8]): 1.12 µM
CCCCC1(c2cc(OC)c3cc(Cc4ccccn4)c(=O)oc3c2)CCCCC1 | > 1 µM | 12% | > 1 µM | – | – | – | 47% | –
CCCCC1(c2cc(O)c3cc(C)c(=O)oc3c2)CCCC1 | > 1 µM | – | 1 µM | -10% | 49% | – | – | –
CCCCC1(c2cc(O)c3cc(CC)c(=O)oc3c2)CCCCC1 | > 1 µM | – | – | 39% | > 50% | 0.0391 µM | – | Emax (Cannabinoid receptor 2 [6]): 65%
CCCCCc1cc(O)c2cc(Cc3ccncc3)c(=O)oc2c1 | > 1 µM | -5% | > 1 µM | – | – | – | – | –
